TAAR1 agonist = agonists of human TAAR1; Q96RJ0; actives 0.99% (n = 360,000); CHO RD-HGA16 TAAR1, Fluo-8 calcium fluorescence; vehicle wells 0%, saturating PEA agonist 100%; activation, % at 3 µM;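 active = activation above the mean activation of all test compounds in the run plus 3 SD, cut at about 38% in these data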
Target sequence (Q96RJ0 whole entry, looked up): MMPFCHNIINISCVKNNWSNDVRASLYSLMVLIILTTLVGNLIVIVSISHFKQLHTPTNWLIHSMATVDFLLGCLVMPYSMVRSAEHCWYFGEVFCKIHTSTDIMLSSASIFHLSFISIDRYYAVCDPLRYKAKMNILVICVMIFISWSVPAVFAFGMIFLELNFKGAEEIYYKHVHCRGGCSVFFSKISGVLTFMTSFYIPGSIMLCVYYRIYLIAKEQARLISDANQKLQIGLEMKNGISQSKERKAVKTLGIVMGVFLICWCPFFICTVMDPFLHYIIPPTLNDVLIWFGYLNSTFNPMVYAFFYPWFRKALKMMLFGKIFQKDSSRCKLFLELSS
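Test system: RD-HGA16 (CHO) cells co-expressing Gα16 and hTAAR1 | Doses: Single dose, 3 µM | Schedule: 17-24 h seeding, 75 min 37 °C dye, 30 min RT | Evaluation: % activation from peak over basal fluorescence ratio, DMSO-to-PEA scaled | Technique: Kinetic Fluo-8 calcium fluorescence | Benchmarks: Low control DMSO, high control PEA (EC100)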
DAGLB inhibitor = blocks human DAGLB lipase activity. Q8NCG7. HEK293T DAGLB membrane lysate, EnzChek fluorogenic substrate. inhibition, % at 5.17 µM. actives 0.059% (n = 340,000); in the data active = inhibition above about 34%
MPTP block = inhibitors of mitochondrial permeability transition pore; isolated mouse mitochondria, Ca2+ swelling absorbance, 30 min; inhibition, % at 10 µM; actives 1.4% (n = 360,000); AID 602449;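 active = inhibition of 50% or more, scaled per plate between neutral and stimulator controls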
GPR7 antagonist = antagonists of human GPR7 (neuropeptides B/W receptor 1). P48145. GPR7-expressing cells, fluorescence antagonist assay. inhibition, % at 4.4 µM. actives 1.1% (n = 290,000); in the data active = inhibition above about 16%, passing the limit was not always enough;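 also: cells stimulated with the agonist NPW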
Target sequence (P48145 whole entry, looked up): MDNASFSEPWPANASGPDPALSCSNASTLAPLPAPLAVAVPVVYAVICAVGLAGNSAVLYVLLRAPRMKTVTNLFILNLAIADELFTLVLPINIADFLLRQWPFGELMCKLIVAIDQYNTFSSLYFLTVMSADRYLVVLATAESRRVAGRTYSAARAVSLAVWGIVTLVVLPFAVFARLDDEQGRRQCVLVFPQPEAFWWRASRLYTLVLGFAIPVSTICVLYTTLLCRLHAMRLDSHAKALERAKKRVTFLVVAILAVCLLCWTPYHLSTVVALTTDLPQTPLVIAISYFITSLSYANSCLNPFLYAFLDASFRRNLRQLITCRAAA
TAAR1 antag = antagonists of human TAAR1 | inhibition, % at 3 µM | Q96RJ0 | actives 1.5% (n = 360,000) | AID 624466 | CHO RD-HGA16 TAAR1, Fluo-8 calcium fluorescence, antagonist;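 active = inhibition above a per-plate cutoff, the mean inhibition of test compounds on that plate plus 3 SD, cut at about 49% in these data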
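Test system: RD-HGA16 CHO cells with stable hTAAR1 and Gα16 / Probe or stimulus: EC80 β-phenethylamine stimulus / Times: seeding 17-24 h prior, 75-min 37 °C, 30-min RT dye loading / Detection: Fluo-8 calcium-sensitive fluorescence / Read-out basis: % inhibition scaled between DMSO and EC80 PEA controls / Repeats: singlicate, one well per test compound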
nonsel antag count = nonselective antagonism, TAAR1 counter-screen. shares compounds with TAAR1 antag. inhibition, % at 3 µM. counterscreen cell line, calcium fluorescence, antagonist mode. actives 77% (n = 2,400); in the data active = inhibition above about 22%;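 also: CHO-Ga16 host cells stimulated with ATP at an EC80 level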
TAAR1 antag conf = human TAAR1 antagonism, confirmed; shares compounds with TAAR1 antag; TAAR1-expressing cells, fluorescence antagonist read-out; inhibition, % at 3 µM; actives 40% (n = 2,400); in the data active = inhibition above about 49%;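 also: CHO-Ga16 host cells challenged with agonist PEA near its EC80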
Ga16 nonsel ag = nonselective Ga16 agonism, counter-screen; shares compounds with TAAR1 antag; Ga16-expressing cells, calcium fluorescence, agonist counterscreen; activation, % at 3 µM; actives 18% (n = 2,400); AID 651953; in the data active = activation above about 12%
TAAR1 ag counter = activates human TAAR1 in antagonist counter-screen; shares compounds with TAAR1 antag; hTAAR1 cell line, fluorescence activation, agonist mode; activation, % at 3 µM; actives 2% (n = 2,400); AID 651955; in the data active = activation above about 37%;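 also: CHO cells stably expressing TAAR1 with calcium dye readout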
Each line names hits and unclear results; the compound was inactive in the other large screens (follow-up assays come after a bar, where shown). Sampled rows, rich in hits. Any-hit rate of the full collection: about 4%.

N#CC(c1ccc(Cl)cc1)c1nc2ccccc2nc1C(F)(F)F (centres undefined)	TAAR1 antag 57 | nonsel antag count inactive | TAAR1 antag conf inactive | Ga16 nonsel ag inactive | TAAR1 ag counter inactive
COc1cc(NC(=O)c2ccc(S(=O)(=O)N(C)c3ccccc3OC)cc2)cc(OC)c1	none (no result: GPR7 antagonist)
CNC(=O)c1cnc(-c2ccccc2)nc1-c1ccccc1	none
O=C(Nc1cccc(-c2cnc3ccccc3n2)c1)c1ccco1	TAAR1 antag 54 | nonsel antag count inactive | TAAR1 antag conf inactive | Ga16 nonsel ag inactive | TAAR1 ag counter inactive
COc1cc(NC(=O)c2cccc3c(-c4cccnc4)coc23)cc(OC)c1OC	TAAR1 antag 76.4 (no result: DAGLB inhibitor, GPR7 antagonist) | nonsel antag count 28.8 | TAAR1 antag conf 58.8 | Ga16 nonsel ag 16.3 | TAAR1 ag counter inactive
C[C@H](O)[C@@H]1C(=O)N2CCc3c([nH]c4c(-c5ccccc5)cccc34)[C@@H]2C[C@@H]1N(C)C(=O)Nc1ccccc1	TAAR1 antag 54 (no result: DAGLB inhibitor, MPTP block, GPR7 antagonist) | nonsel antag count 31 | TAAR1 antag conf inactive | Ga16 nonsel ag inactive | TAAR1 ag counter inactive
CC1Nc2ncnc(N3CCN(c4ccccc4)CC3)c2N(Cc2ccc(Br)cc2)C1=O (centres undefined)	TAAR1 antag 57.2 (no result: GPR7 antagonist) | nonsel antag count inactive | TAAR1 antag conf inactive | Ga16 nonsel ag inactive | TAAR1 ag counter inactive
CC(=O)N(O)c1ccc(C=Cc2ccccc2)cc1	none (no result: DAGLB inhibitor, GPR7 antagonist)
COCC(=O)N1CCN(C(=O)C(=O)c2cccc(C(F)(F)F)c2)CC1	none (no result: DAGLB inhibitor, MPTP block, GPR7 antagonist)
Cc1cc(O)cc(=O)n1-c1cc(C(F)(F)F)cc(C(F)(F)F)c1	none (no result: DAGLB inhibitor, MPTP block, GPR7 antagonist)
Cc1ccc(Nc2nc(NCCCN3CCOCC3)nc(N)c2[N+](=O)[O-])cc1	none
CCNC(=S)Nc1ccc(Oc2ccccc2)cc1	none
Cc1cc(C)c(S(=O)(=O)N2CCN(C(=O)c3c(C)nn(-c4ccccc4)c3Cl)CC2)c(C)c1	TAAR1 antag 68 (no result: GPR7 antagonist) | nonsel antag count 35 | TAAR1 antag conf inactive | Ga16 nonsel ag inactive | TAAR1 ag counter inactive
COc1ccccc1N1CCN(C(=O)c2cccc(S(=O)(=O)N3c4ccccc4CC3C)c2)CC1 (centres undefined)	TAAR1 antag 75 (no result: GPR7 antagonist) | nonsel antag count 39 | TAAR1 antag conf 50 | Ga16 nonsel ag inactive | TAAR1 ag counter inactive
O=C(Nc1nc(-c2ccccn2)cs1)C1COc2ccccc2O1 (centres undefined)	TAAR1 antag 104.5 | nonsel antag count 21.8 | TAAR1 antag conf inactive | Ga16 nonsel ag inactive | TAAR1 ag counter inactive
Cc1cc(S(=O)(=O)NC(=O)[C@H]2O[C@@H](n3ccc(=O)[nH]c3=O)[C@H](O)[C@@H]2O)ccc1Br	none (no result: DAGLB inhibitor, MPTP block, GPR7 antagonist)
Cn1nc(OC(=O)Nc2ccccc2)cc1C(F)(F)F	none (no result: TAAR1 agonist, DAGLB inhibitor, MPTP block, TAAR1 antag)
COc1ccc(C(=O)Nc2ccc(N3CCN(Cc4ccccc4)CC3)cc2)cc1	none (no result: DAGLB inhibitor)
CCN(CC)C(=O)C1=C(C)N(Cc2ccc(C(C)(C)C)cc2)C(=O)C(CC(=O)NCc2cccs2)C1 (centres undefined)	none (no result: GPR7 antagonist)
COC(=O)C1=C(C)N(C)C(=NCc2ccc(C(F)(F)F)cc2)NC1c1ccc(F)cc1 (centres undefined)	none (no result: DAGLB inhibitor, MPTP block, GPR7 antagonist)
CC(C)c1ccc(/C=C/C(=O)NCCC2=CCCCC2)cc1	none
COc1cc(O)c(CC=C(C)C)c(O)c1C(=O)CCc1ccc(O)cc1	TAAR1 antag 89.5 (no result: GPR7 antagonist) | nonsel antag count 44.4 | TAAR1 antag conf 60.8 | Ga16 nonsel ag 16.3 | TAAR1 ag counter inactive
CC(=O)Nc1ccc(S(=O)(=O)NCC(=O)OCC(=O)NCc2ccco2)cc1	TAAR1 antag 100 (no result: GPR7 antagonist) | nonsel antag count inactive | TAAR1 antag conf inactive | Ga16 nonsel ag inactive | TAAR1 ag counter inactive
O=C(CCS(=O)(=O)c1ccc(Cl)cc1)NCCN1C(=O)S/C(=C\c2ccccc2F)C1=O	TAAR1 antag 71 | nonsel antag count 38 | TAAR1 antag conf inactive | Ga16 nonsel ag inactive | TAAR1 ag counter inactive
CCCCNC(=O)C1(C)CCCCN1C(=O)c1c(C)noc1C (centres undefined)	none (no result: DAGLB inhibitor, GPR7 antagonist)
COc1ccccc1-c1ccc(OCCCN2CCC(C(O)(c3ccccc3)c3ccccc3)CC2)cc1	TAAR1 antag 56 (no result: DAGLB inhibitor, MPTP block, GPR7 antagonist) | nonsel antag count 42 | TAAR1 antag conf 59 | Ga16 nonsel ag 15 | TAAR1 ag counter inactive
COc1ccc(CCNC(=O)C(=O)NCC2OCCN2C(=O)c2ccc(Cl)cc2)cc1 (centres undefined)	TAAR1 antag 60 | nonsel antag count 22 | TAAR1 antag conf inactive | Ga16 nonsel ag inactive | TAAR1 ag counter inactive
Clc1ccc(Cn2ncc3c(N4CCOCC4)ncnc32)cc1	none
COc1cc(C#Cc2c(-c3cncn3C)n(C)c3ccc(-c4cnc(N5CCOCC5)nc4)cc23)cc(OC)c1	none (no result: GPR7 antagonist)
COc1ccccc1CCn1cnc(-c2ccc(F)cc2)c1C(C)C	none (no result: DAGLB inhibitor, MPTP block, GPR7 antagonist)
Cc1cccc(/C=N/NC(=O)c2ccccc2OCc2cccc(Br)c2)n1	TAAR1 antag 64.1 | nonsel antag count 22.3 | TAAR1 antag conf inactive | Ga16 nonsel ag inactive | TAAR1 ag counter inactive
COc1ccccc1S(=O)(=O)Cc1ccc(C(=O)N2CCN(c3cccc(Cl)c3)CC2)o1	TAAR1 antag 64.6 | nonsel antag count 40.5 | TAAR1 antag conf 61.1 | Ga16 nonsel ag 13.4 | TAAR1 ag counter inactive
O=C1c2ccccc2C(c2nnnn2Cc2ccccc2)N1CCc1ccccc1F (centres undefined)	TAAR1 antag 68 (no result: DAGLB inhibitor, GPR7 antagonist) | nonsel antag count 29 | TAAR1 antag conf 51 | Ga16 nonsel ag inactive | TAAR1 ag counter inactive
COc1ccc(CCNC(=O)c2cc(-c3cc(Cl)ccc3O)n[nH]2)cc1OC	TAAR1 antag 60.5 | nonsel antag count 39.0 | TAAR1 antag conf 53.9 | Ga16 nonsel ag 12.8 | TAAR1 ag counter inactive
COC(=O)C1=C(C)N(Cc2ccc(C(F)(F)F)cc2)C(=NCc2ccc(OC)cc2)NC1c1ccccc1 (centres undefined)	none (no result: DAGLB inhibitor, MPTP block, GPR7 antagonist)
CN1C(=O)[C@H]2[C@@H](c3ccc(C(F)(F)F)cc3)N[C@]3(CCCN(Cc4ccc(Br)cc4)C3=O)[C@H]2C1=O	none (no result: GPR7 antagonist)
CCC1C(=NO)C(CC)C(c2ccccc2)NC1c1ccccc1 (centres undefined)	none
O=C1c2ccccc2C(c2nnnn2Cc2ccccc2)N1CCc1ccc(O)cc1 (centres undefined)	TAAR1 antag 67 (no result: DAGLB inhibitor, GPR7 antagonist) | nonsel antag count 28 | TAAR1 antag conf 53 | Ga16 nonsel ag inactive | TAAR1 ag counter inactive
CC(C)CN1CCN=C1Nc1ccccc1	none
O=C(NC1CCCC1)C(c1ccccc1)n1c(-c2ccc3c(c2)CCO3)nc2ccccc21 (centres undefined)	none (no result: DAGLB inhibitor, GPR7 antagonist)
CCN(CC)c1ncnc2c1cnn2Cc1ccc(Cl)cc1	TAAR1 antag 54 | nonsel antag count 27 | TAAR1 antag conf inactive | Ga16 nonsel ag inactive | TAAR1 ag counter inactive
O=C(NCc1ccco1)c1cccc(-c2nnc(-c3ccccc3)o2)c1	TAAR1 antag 62 | nonsel antag count 22 | TAAR1 antag conf inactive | Ga16 nonsel ag inactive | TAAR1 ag counter inactive

High-throughput results: PubChem, several laboratories
